According to ChEMBL document CHEMBL1154438, “Synthesis, spectral studies and antiamoebic activity of new 1-N-substituted thiocarbamoyl-3-phenyl-2-pyrazolines” (Eur J Med Chem, 2009):

These compounds were tested on Entamoeba histolytica (assay: Antiamoebic activity against Entamoeba histolytica HM-1:IMSS after 72 hrs by microdilution assay).
Assay type: functional, organism-based
How it was run: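 E. histolytica trophozoites grown in TYIS-33 medium; compounds dissolved in DMSO and diluted in medium to a 1 mg/mL stock, then two-fold serial dilutions in wells. Inoculum 1.7 × 10⁴ organisms/well, gassed with nitrogen, 37 °C for 72 h. Cells methanol-fixed and eosin-stained, dye released with 0.1 N NaOH, OD 490 nm read. Percent inhibition versus log dose, IC50 from linear regression.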

Compound	IC50
Cc1ccccc1NC(=S)N1CCC(c2cccc(Cl)c2)=N1	1680 nM
CN(Cc1ccccc1)C(=S)N1CCC(c2cccc(Cl)c2)=N1	2910 nM
S=C(N1CCCCCC1)N1CCC(c2ccccc2)=N1	4390 nM
S=C(NC1C2CC3CC(C2)CC1C3)N1CCC(c2cccc(Br)c2)=N1 (stereo not given)	580 nM
Cc1ccc(NC(=S)N2CCC(c3ccccc3)=N2)cc1	9560 nM
Cc1cccc(NC(=S)N2CCC(c3cccc(Cl)c3)=N2)c1	2810 nM
S=C(N1CCCC1)N1CCC(c2cccc(Br)c2)=N1	2820 nM
S=C(N1CCCC1)N1CCC(c2ccccc2)=N1	3730 nM
S=C(NC1C2CC3CC(C2)CC1C3)N1CCC(c2cccc(Cl)c2)=N1 (stereo not given)	470 nM
CN(Cc1ccccc1)C(=S)N1CCC(c2ccccc2)=N1	7310 nM
CN(C(=S)N1CCC(c2cccc(Cl)c2)=N1)C1CCCCC1	3710 nM
CN(C(=S)N1CCC(c2cccc(Br)c2)=N1)C1CCCCC1	5250 nM
Cc1ccccc1NC(=S)N1CCC(c2cccc(Br)c2)=N1	3820 nM
S=C(NC1C2CC3CC(C2)CC1C3)N1CCC(c2ccccc2)=N1 (stereo not given)	1790 nM
Cc1ccc(NC(=S)N2CCC(c3cccc(Cl)c3)=N2)cc1	2400 nM
CN(Cc1ccccc1)C(=S)N1CCC(c2cccc(Br)c2)=N1	4440 nM

More lines, in order of falling IC50, values ahead:

IC50	Compound
6190 nM	S=C(N1CCC(c2ccccc2)=N1)N1CCCc2ccccc21
5940 nM	CN(C(=S)N1CCC(c2ccccc2)=N1)C1CCCCC1
5330 nM	Cc1ccc(NC(=S)N2CCC(c3cccc(Br)c3)=N2)cc1
5010 nM	Cc1cccc(NC(=S)N2CCC(c3ccccc3)=N2)c1
4780 nM	Cc1ccccc1NC(=S)N1CCC(c2ccccc2)=N1
3350 nM	Cc1cccc(NC(=S)N2CCC(c3cccc(Br)c3)=N2)c1
2780 nM	S=C(N1CCC(c2cccc(Br)c2)=N1)N1CCCc2ccccc21
2310 nM	S=C(N1CCCC1)N1CCC(c2cccc(Cl)c2)=N1
1770 nM	S=C(N1CCC(c2cccc(Cl)c2)=N1)N1CCCc2ccccc21
1760 nM	Fc1ccc(NC(=S)N2CCC(c3ccccc3)=N2)c(F)c1
1090 nM	S=C(N1CCCCCC1)N1CCC(c2cccc(Br)c2)=N1
890 nM	S=C(N1CCCCCC1)N1CCC(c2cccc(Cl)c2)=N1
670 nM	Fc1ccc(NC(=S)N2CCC(c3cccc(Br)c3)=N2)c(F)c1
510 nM	Fc1ccc(NC(=S)N2CCC(c3cccc(Cl)c3)=N2)c(F)c1
